Screening results as filed in PubChem BioAssay.
Efflux pump inh: inhibitors of Candida efflux pumps in yeast, primary screen, S. cerevisiae, Nile Red, multiplex | AID 485275, 2010 | inhibition, % at 10 µM | 330,000 tested, 0.44% active | S. cerevisiae Candida pump triplex;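 active = plate passing quality check with inhibition over a set limit, or well fluorescence over plate mean plus 4 SD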;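 note: Nile Red retained in pooled yeast measured as flow cytometry median fluorescence; higher means more Nile Red kept so more efflux inhibition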
T cruzi repl: inhibitors of intracellular T. cruzi growth, primary screen, luminescence, NIH3T3 host cells; T. cruzi beta-gal in NIH3T3, 90 h; inhibition, % (concentration not given with the values); 300,000 tested, 1.4% active; AID 1885, 2009;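 active = mean inhibition across valid replicates above about 55%, limit read from the data; inconclusive = mean below that limit but half or more replicates reach it; inactive = mean below it, under half of replicates reach it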;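 note: signal also drops with host cell toxicity which is not excluded here; higher percent means less beta-gal luminescence so fewer parasites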
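Assay system: NIH/3T3 host cells with β-galactosidase reporter T. cruzi; input: 5,000 host fibroblasts per well; compound: single 50 nL compound addition per well in DMSO; timing: ≥90 h infection period, 3 h prior cell attachment; measured by: GalScreen β-gal luminescence, detergent lysis, 60 min; evaluation: percent inhibition of parasite-derived β-gal signal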
Beta apoptosis: inhibitors of cytokine-induced beta cell apoptosis, primary screen, luminescence; INS-1E cytokine-induced death, ATP luminescence, 48 h; percent of positive-control rescue, neutral wells zero; protection from apoptosis, % (concentration not given with the values); 300,000 tested, 0.8% active; AID 435005, 2010;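 active = Every replicate reaches about 75%, or at least half do and their mean reaches it too, limit read from the data; inconclusive = At least half of replicates reach the limit but their mean does not; inactive = Under half of replicates reach the limit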;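 note: higher means more ATP so stronger rescue from cytokine killing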
WT yeast gro inh: growth inhibition of WT strain, primary screen, mitochondrial fusion inhibitor project, WT and mutant strains, chemical genetic; 190,000 tested, 2.1% active; inhibition, % at 10 µM; mitochondrial fusion phenotypic screen; in the data active = inhibition above about 58%; tested in S. cerevisiae
CSC inhib: cancer stem cell viability inhibitors, primary screen, luminescence; inhibition, % at 7.5 µM; cancer stem cell-like cells viability; 300,000 tested, 1.1% active; in the data active = inhibition above about 75%; inconclusive = no clear call, values can overlap the other calls; tested in HMLE shEcad cells
Mot1-301 SUMO: yeast Mot1-301 growth rescue at high temperature, primary screen, SUMOylation pathway inhibitor project, S. cerevisiae, ATP luminescence, 38.5C; S. cerevisiae Mot1-301 growth rescue; percent above DMSO median, 100 means doubled; growth rescue, % at 18.8 µM; 320,000 tested, 1% active; AID 2716, 2010;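 active = every valid replicate shows activation above 250% relative to neutral control wells; inactive = the rest, any valid replicate at or below 250%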
Of the large screens only hits and unclear results are named; the others gave an inactive call. A selection: hits, their analogues and other compounds. The true share with any hit is near 4.8%.

O=C(C1=C[C@H](c2ccc(Br)cc2)C[C@H](OCCCCO)O1)N1CCN(Cc2ccccc2)CC1	T cruzi repl 56 (no result: Efflux pump inh)
Cn1c(=O)c2c([nH]c(OCc3ccc(Cl)cc3Cl)[n+]2Cc2ccc(F)cc2)n(C)c1=O	none (no result: WT yeast gro inh)
Cc1cc(-c2nnc(SCCC(=O)Nc3ccccc3)o2)no1	none (no result: WT yeast gro inh)
Cc1ccc(NC(=O)C2CC2C)cc1S(=O)(=O)N1CCOCC1 (stereo unspecified)	T cruzi repl 60 (no result: WT yeast gro inh)
Clc1cccc(CN2CCc3c([nH]c4ccccc34)C2)c1	T cruzi repl 59 (no result: WT yeast gro inh)
Cn1cc(Cl)c(C(=O)NC(=S)Nc2sc3c(c2C#N)CCCCC3)n1	none
Cn1c2ccccc2c(=O)c2c(=O)n(Cc3ccccc3)c(-c3ccc(F)cc3)nc21	none (no result: T cruzi repl, WT yeast gro inh)
CC(C)(C)c1ccc(Cn2nnc3c(=O)[nH]c(C4CCCN(C(=O)Cc5cccs5)C4)nc32)cc1 (stereo unspecified)	none
Cc1cccc(NS(=O)(=O)c2ccc(NC(=O)CN(c3cc([N+](=O)[O-])ccc3C)S(C)(=O)=O)cc2)c1	T cruzi repl 74.7, Beta apoptosis 110.9, CSC inhib 95.6
CCCCn1nc(C(=O)Nc2cc(C(F)(F)F)ccc2N2CCOCC2)ccc1=O	none (no result: T cruzi repl, WT yeast gro inh)
CN(C)c1ccc(CNCCC(Cc2ccccc2)c2ccco2)cc1 (stereo unspecified)	T cruzi repl 61 (no result: WT yeast gro inh)
COCCN(C(=O)c1cccc(N2C(=O)CCC2=O)c1)c1nc(-c2ccc([N+](=O)[O-])cc2)cs1	none (no result: WT yeast gro inh)
CN1CCN(S(=O)(=O)c2ccc(Br)s2)CC1	none
Oc1ccccc1N=Nc1ccccc1O	T cruzi repl 59 (no result: Efflux pump inh, Beta apoptosis, CSC inhib, Mot1-301 SUMO)
C/C(=N\NC(=O)c1c[nH]c2ccccc12)c1ccccn1	T cruzi repl 82
S=C(NNc1cccc(Cl)c1)NC1CCCCC1	WT yeast gro inh 61.2
Clc1ccc(CN2CCCCCC2)cc1	none (no result: WT yeast gro inh)
CCN(CC)P(=O)(Nc1ccc(C)cc1Br)c1ccc(N(C)C)cc1NC(=O)c1ccco1 (stereo unspecified)	T cruzi repl 64, WT yeast gro inh 60
O=C1CC2(CCN(C(=O)COc3ccccc3F)CC2)Oc2ccccc21	Mot1-301 SUMO 602.0 (no result: Beta apoptosis, WT yeast gro inh)
Oc1ccccc1Cc1c(O)ccc2ccccc12	none (no result: WT yeast gro inh)
CC1CCN(c2c([N+](=O)[O-])nn(-c3ccc4c(c3)OCCO4)[n+]2[O-])CC1	T cruzi repl 61.7 (no result: Beta apoptosis)
CC(C)OP(=O)(OC(C)C)C(O)c1cccc([N+](=O)[O-])c1 (stereo unspecified)	none (no result: WT yeast gro inh)
COc1cc(/C=C2\C(=O)ON=C2c2ccc(Cl)cc2)ccc1O	CSC inhib 87 (no result: WT yeast gro inh)
Cc1ccc(CNC(=O)CCC2CCCN(Cc3cc4ccccc4o3)C2)o1 (stereo unspecified)	T cruzi repl 56 (no result: WT yeast gro inh)
C=CCOc1ccccc1CNc1ccc2c(c1)OCCO2	T cruzi repl 73.0
CCC(=O)Nc1cccc(C(=O)/C=C/c2cc(Br)ccc2OC)c1	WT yeast gro inh 89
Clc1ccc(-c2nnnn2-c2ccc(Cl)cc2)cc1	none (no result: WT yeast gro inh)
C(=N\Nc1nc2ccccc2[nH]1)/c1c[nH]c2ccccc12	T cruzi repl inconclusive, Beta apoptosis 119
CCS(=O)(=O)NCCc1cc2ccc(C)cc2[nH]c1=O	none
CCOc1cc(C2NN=C(c3ccc(C)cc3)S2)ccc1O (stereo unspecified)	CSC inhib 105 (no result: T cruzi repl)
COC(=O)c1cc(O)cc(OC)c1C(=O)c1c(O)cc(C)cc1O	none (no result: Beta apoptosis, WT yeast gro inh)
c1ccc(NCc2cccnc2)cc1	Mot1-301 SUMO 292.5 (no result: T cruzi repl)
Cc1ccc2nsnc2c1S(=O)(=O)NCCc1c(C)[nH]c2ccc(F)cc12	none
CNC(=S)N/N=C/c1cn(Cc2c(F)cccc2Cl)c2ccccc12	WT yeast gro inh 61.9
CCC(=O)NC(c1cccs1)c1cc(Cl)c2ccccc2c1O (stereo unspecified)	none (no result: T cruzi repl, WT yeast gro inh)
O=C(C1=C[C@H](C2CC2)C[C@H](OCc2ccc(CO)cc2)O1)N1CCN(Cc2ccc3c(c2)OCO3)CC1	none
CC1(C)Cc2c(C#N)c(SCCOc3ccccc3)nc(N3CCOCC3)c2CO1	T cruzi repl 69 (no result: Beta apoptosis)
O=C(NCc1ccco1)c1ccc(N2CCCCC2)c([N+](=O)[O-])c1	Mot1-301 SUMO 812.1
CCc1nnc(NC(=O)C(CC)CC)s1	none (no result: WT yeast gro inh)
COc1ccccc1NC(=S)NC1CCCCCC1	WT yeast gro inh 58.7
OC(COc1ccc(OCC(O)CN2CCCCC2)cc1)CN1CCCCC1 (stereo unspecified)	none (no result: WT yeast gro inh)
CS(=O)(=O)N(CC(=O)Nc1c(F)cccc1F)c1ccc(C23CC4CC(CC(C4)C2)C3)cc1	T cruzi repl 70
Cc1ccc(S(=O)(=O)NCC(=O)OCC(=O)c2cccs2)cc1	none
O=C(Nc1cc(S(=O)(=O)N2CCOCC2)ccc1Cl)C1CCC1	none (no result: WT yeast gro inh)
COc1ccc(S(=O)(=O)/N=C2/C=CC(=O)C(C)=C2C)cc1	none
COc1ccccc1C(=O)n1nc(-c2ccccc2)nc1NCc1ccco1	WT yeast gro inh 83
CCOC(=O)/C(=C\c1ccc(Cl)cc1)c1nc2sc(C)c(C)c2c(=O)[nH]1	CSC inhib 117.7
CC1(C(=O)OCC(=O)NC(=O)c2ccccc2)CC1(Cl)Cl (stereo unspecified)	none (no result: WT yeast gro inh)
CCOc1ccc(S(=O)(=O)N2CCC(C(=O)NCCc3ccc(S(N)(=O)=O)cc3)CC2)cc1	Mot1-301 SUMO 271 (no result: WT yeast gro inh)
Cc1c(CCOC(=O)c2ccc(Cl)cc2Cl)sc[n+]1CC(=O)c1ccc(Br)cc1	none (no result: T cruzi repl, WT yeast gro inh)
Clc1ccc(-n2nnc(-c3nccs3)n2)cc1Cl	Mot1-301 SUMO 330 (no result: Efflux pump inh)
Cn1c(=NC(=O)CS(=O)(=O)c2ccccc2)sc2ccccc21	none (no result: Beta apoptosis, WT yeast gro inh, Mot1-301 SUMO)
Cc1ccc(C(C[N+](=O)[O-])n2nc(C)cc2C)cc1 (stereo unspecified)	CSC inhib 100.7, Mot1-301 SUMO 623.9
CC1CCC(NC(=O)CN2C(=O)c3cccnc3Oc3ccc(Cl)cc32)CC1 (stereo unspecified)	none (no result: WT yeast gro inh)
Cc1ccc[n+](C(C)C(=O)c2ccc(Cl)cc2)c1 (stereo unspecified)	none (no result: WT yeast gro inh)
Clc1cc(Cl)c(OCc2nc(-c3ccccn3)no2)cc1Cl	none
CC1(C)CC(=O)c2c(O)cc(OCC(=O)Nc3ccc(S(N)(=O)=O)cc3)cc2O1	none (no result: WT yeast gro inh)
CC(=O)N1N=C(c2ccco2)CC1c1cc2ccc(C)cc2nc1Cl (stereo unspecified)	none (no result: WT yeast gro inh)
